# According to PMC4919474 (EBioMedicine, 2016):
# Tested on: Drosophila S3 cells
# Experiment: qHTS of OA-induced lipid droplet storage in S3 cells
# Format: cell-based
# Details: Drosophila melanogaster
# In short: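 Drosophila S3 cells in medium with 5% FCS receive library compounds at […] (46 μM to 3 nM, 1:5 steps). Droplets are induced with 400 μM oleic acid on fatty-acid-free BSA. After 18 h, cells are fixed and stained with BODIPY 493/503 (lipid) and CellTracker Red CMTPX (cell count), then read by 488 nm laser scanning. Lipid signal is normalised to cell number; dose-response curves are fitted.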
compound,measurement,value
CCC/C=C/C/C=C/C=C/C=N/NN=O [TriacsinC],EC50,90 nM
